Reference: ChEMBL document CHEMBL4052597, “Symmetrically Substituted Xanthone Amphiphiles Combat Gram-Positive Bacterial Resistance with Enhanced Membrane Selectivity” (J Med Chem, 2017)
Values after ≈ are worked out from the molar mass of the structure shown. Active and inactive are the calls of the source. No cut-off for these calls is given here.

Key:
Staphylococcus aureus [1] = test: Antibacterial activity against methicillin-resistant Staphylococcus aureus ATCC 43300 after 24 hrs by two fold dilution assay; type: functional; conditions: ATCC 43300, 24 h
Summary of the method: (§1)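 CLSI broth macrodilution in cation-adjusted Mueller-Hinton broth. Compounds were dissolved in DMF and diluted in PBS to a 1000 µg/mL stock, then serially 2-fold diluted in CA-MHB. The inoculum came from colonies on 18-20 h TSA plates (direct colony suspension), adjusted to ~5×10^5 CFU/mL. Incubation was 24 h at 35 °C. MIC is the lowest concentration with no visible growth versus control. Biological replicates.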

[2] = Cytotoxicity against human corneal fibroblasts assessed as reduction in cell viability up to 250 uM after 4 hrs by CytoTox-ONE reagent-based LDH assay relative to control; conditions: corneal fibroblast
Summary of the method: (§2)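 Human corneal fibroblasts exposed to compound; cytotoxicity taken from LDH leakage, with cells treated with 1% triton X-100 as positive control. Measurements replicated.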

Staphylococcus aureus [3] = test: Antibacterial activity against methicillin-sensitive Staphylococcus aureus DM4299 after 24 hrs by two fold dilution assay; type: functional; conditions: DM4299, 24 h; summary of the method: as §1
Staphylococcus aureus [4] = test: Antibacterial activity against methicillin-resistant Staphylococcus aureus ATCC 700699 after 24 hrs by two fold dilution assay; type: functional; conditions: Mu50, 24 h; summary of the method: as §1
Staphylococcus aureus [5] = test: Antibacterial activity against methicillin-sensitive Staphylococcus aureus ATCC 29737 after 24 hrs by two fold dilution assay; type: functional; conditions: ATCC 29737, 24 h; summary of the method: as §1
Enterococcus faecium [6] = test: Antibacterial activity against vancomycin A-resistant Enterococcus faecium VRE 1006 after 24 hrs by two fold dilution assay; type: functional; conditions: VRE 1006, 24 h; summary of the method: as §1
[7] = Solubility of the compound in water; type: physicochemical; conditions: buffer
Enterococcus hirae = test: Antibacterial activity against Enterococcus hirae ATCC 9790 after 24 hrs by two fold dilution assay; type: functional; conditions: ATCC 9790, 24 h
Summary of the method: (§3)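 Broth macro-dilution per CLSI in cation-adjusted Mueller-Hinton broth; compounds dissolved in DMF, diluted in PBS to 1000 µg/mL stock, then serial 2-fold dilutions in CA-MHB in tubes. Inoculum from 18-20 h TSA colonies (direct colony suspension), adjusted to about 5× 10^5 CFU/mL. MIC read after 24 h at 35 °C as lowest concentration with no visible growth; biological replicates.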

Staphylococcus aureus [8] = test: Antibacterial activity against methicillin-resistant Staphylococcus aureus DB6506 after 24 hrs by two fold dilution assay; type: functional; conditions: DB6506, 24 h; summary of the method: as §1
Enterococcus faecium [9] = test: Antibacterial activity against vancomycin A-resistant Enterococcus faecium VRE 1008 after 24 hrs by two fold dilution assay; type: functional; conditions: VRE 1008, 24 h; summary of the method: as §1
Lipid bilayer [10] = test: Induction of membrane damage in DOPE/DOPG large unilamellar vesicles assessed as calcein leakage at compound to lipid ratio of 1:16 after 1 hr by fluorescence assay relative to control
Summary of the method: (§4)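 100 nm calcein-loaded LUVs made by film hydration; lipid content set by total phosphorus assay. DOPC/cholesterol (3:1, w/w) mimics mammalian and DOPE/DOPG (3:1, w/w) bacterial membranes. Compound in DMF added at lipid-to-compound ratio 16 (6.25 µM compound), final DMF limited to 0.5%. Fluorescence monitored at ex 490/em 520 nm for 1 hour; replicated.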

Staphylococcus aureus [11] = test: Disruption of membrane in Staphylococcus aureus isolate DM4001R assessed as increase in ATP leakage at 4 times MIC after 1 hr by ATP bioluminescent assay relative to control; type: functional
Summary of the method: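 S. aureus DM4001 grown to exponential phase, washed three times in 20 mM PBS (pH 7), resuspended to OD600 0.2. Compound added, suspensions held 1 hour at 37 °C, then centrifuged. Supernatant mixed with luciferase/luciferin enzyme mix; extracellular ATP quantified by luminescence. Replicated.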

Staphylococcus aureus [12] = test: Antibacterial activity against methicillin-resistant Staphylococcus aureus DB57964 after 24 hrs by two fold dilution assay; type: functional; conditions: DB57964, 24 h; summary of the method: as §1
Staphylococcus aureus [13] = test: Antibacterial activity against methicillin-resistant Staphylococcus aureus DM 21455 after 24 hrs by two fold dilution assay; type: functional; conditions: DM 21455, 24 h; summary of the method: as §1
Staphylococcus aureus [14] = test: Antibacterial activity against Staphylococcus aureus DM 4001R after 24 hrs by two fold dilution assay; type: functional; summary of the method: as §1
Staphylococcus aureus [15] = test: Antibacterial activity against methicillin-sensitive Staphylococcus aureus ATCC 29213 after 24 hrs by two fold dilution assay; type: functional; conditions: ATCC 29213, 24 h; summary of the method: as §1
Staphylococcus aureus [16] = test: Antibacterial activity against methicillin-sensitive Staphylococcus aureus ATCC 6538 after 24 hrs by two fold dilution assay; type: functional; conditions: ATCC 6538, 24 h; summary of the method: as §1
Staphylococcus aureus [17] = test: Bactericidal activity against methicillin-resistant Staphylococcus aureus DM21455 assessed as log reduction in bacterial load at 2 times MIC after 30 mins by time kill assay; type: functional
Summary of the method: (§5)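 MRSA DM21455 was taken from colonies on 18-22 h TSA plates and diluted to 10^5~10^6 CFU/mL in PBS. Cells were exposed to 0.5×, 1×, 2× and 4× MIC at 35 °C, with a PBS control. Samples were taken at 10 min, 30 min, 1, 2, 4 and 8 h, 10-fold diluted in PBS and plated on MHA. Colonies were counted after 24-48 h at 35 °C. Replicated.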

Staphylococcus aureus [18] = test: Bactericidal activity against methicillin-resistant Staphylococcus aureus DM21455 assessed as log reduction in bacterial load at 4 times MIC after 10 mins by time kill assay; type: functional; summary of the method: as §5
Staphylococcus aureus [19] = test: Disruption of cytoplasmic membrane in Staphylococcus aureus isolate DM4001R at 2 times MIC after 3000 secs by SYTOX green dye based fluorescence assay; type: functional
Summary of the method: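 Clinical S. aureus isolate DM4001R incubated with SYTOX Green plus compound; membrane permeabilization read as increased fluorescence intensity. Measurements replicated.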

Lipid bilayer [20] = test: Induction of membrane damage in DOPC/cholesterol large unilamellar vesicles assessed as calcein leakage at compound to lipid ratio of 1:16 after 1 hr by fluorescence assay relative to control; summary of the method: as §4
Staphylococcus aureus [21] = test: Antibacterial activity against methicillin-resistant Staphylococcus aureus ATCC BAA-38 after 24 hrs by two fold dilution assay; type: functional; conditions: ATCC BAA-38, 24 h; summary of the method: as §1
Enterococcus faecium [22] = test: Antibacterial activity against vancomycin A-resistant Enterococcus faecium VRE 1007 after 24 hrs by two fold dilution assay; type: functional; conditions: VRE 1007, 24 h; summary of the method: as §1
Staphylococcus aureus [23] = test: Antibacterial activity against methicillin-resistant Staphylococcus aureus DM 9808R after 24 hrs by two fold dilution assay; type: functional; summary of the method: as §1
[24] = Cytotoxicity against human corneal fibroblasts assessed as reduction in cell viability at 100 uM after 4 hrs by CytoTox-ONE reagent-based LDH assay; conditions: corneal fibroblast; summary of the method: as §2
Bacillus cereus = test: Antibacterial activity against Bacillus cereus ATCC 11778 after 24 hrs by two fold dilution assay; type: functional; conditions: ATCC 11778, 24 h; summary of the method: as §3
Enterococcus faecalis = test: Antibacterial activity against Enterococcus faecalis ATCC 29212 after 24 hrs by two fold dilution assay; type: functional; conditions: ATCC 29212, 24 h; summary of the method: as §3
Staphylococcus aureus [25] = test: Antibacterial activity against methicillin-sensitive Staphylococcus aureus DM4583R after 24 hrs by two fold dilution assay; type: functional; summary of the method: as §1
Staphylococcus aureus [26] = test: Antibacterial activity against methicillin-sensitive Staphylococcus aureus DM4400R after 24 hrs by two fold dilution assay; type: functional; summary of the method: as §1
Staphylococcus aureus [27] = test: Antibacterial activity against methicillin-resistant Staphylococcus aureus DB68004 after 24 hrs by two fold dilution assay; type: functional; conditions: DB68004, 24 h; summary of the method: as §1
Staphylococcus aureus [28] = test: Antibacterial activity against Staphylococcus aureus ATCC 29213 at 0.5 times MIC after 30 serial passages; type: functional
Summary of the method: (§6)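 Serial-passage resistance selection in S. aureus ATCC29213. MIC was determined by CA-MHB broth macrodilution (2-fold dilutions, ~5×10^5 CFU/mL, 35 °C). Cells grown at 0.5× MIC were recovered and used to prepare the inoculum for the next MIC assay, with MIC change read after each 24 h/35 °C round. This was repeated for 17 passages, or 30 passages for one compound. Replicated.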

Staphylococcus aureus [29] = test: Bactericidal activity against methicillin-resistant Staphylococcus aureus DM21455 assessed as log reduction in bacterial load at 2 times MIC after 2 hrs by time kill assay; type: functional; summary of the method: as §5
Staphylococcus aureus [30] = test: Antibacterial activity against Staphylococcus aureus ATCC 700699 infected in C57BL6 mouse cornea assessed as decrease in number of viable bacteria at 0.5% administered topically at 2 hrs interval for 4 times starting on day 1 post infection measured post last dose relative to control; type: functional, Mu50
Staphylococcus aureus [31] = test: Antibacterial activity against Staphylococcus aureus ATCC 29213 at 0.5 times MIC after 17 serial passages; type: functional; summary of the method: as §6
Staphylococcus aureus [32] = test: Antibacterial activity against Staphylococcus aureus ATCC 29213 infected in C57BL6 mouse cornea assessed as decrease in number of viable bacteria at 0.5% administered topically at 2 hrs interval for 4 times starting on day 1 post infection measured post last dose relative to control; type: functional

Row | Structure (SMILES) | MIC (Staphylococcus aureus [1]) [µg/mL] | Activity [2] | MIC (Staphylococcus aureus [3]) [µg/mL] | MIC (Staphylococcus aureus [4]) [µg/mL] | MIC (Staphylococcus aureus [5]) [µg/mL] | MIC (Enterococcus faecium [6]) [µg/mL] | solubility [7] | MIC (Enterococcus hirae) [µg/mL] | MIC (Staphylococcus aureus [8]) [µg/mL] | MIC (Enterococcus faecium [9]) [µg/mL] | Activity (Lipid bilayer [10]) [%] | Activity (Staphylococcus aureus [11]) [%] | MIC (Staphylococcus aureus [12]) [µg/mL] | MIC (Staphylococcus aureus [13]) [µg/mL] | MIC (Staphylococcus aureus [14]) [µg/mL] | MIC (Staphylococcus aureus [15]) [µg/mL] | MIC (Staphylococcus aureus [16]) [µg/mL] | log(activity) (Staphylococcus aureus [18]) | Activity (Staphylococcus aureus [19]) | Activity (Lipid bilayer [20]) [%] | other results
1 | COC(=O)[C@H](CCCNC(=N)N)NC(=O)[C@H](CCCNC(=N)N)NC(=O)COc1cc(OCC=C(C)C)cc2oc3cc(OCC=C(C)C)cc(OCC(=O)N[C@@H](CCCNC(=N)N)C(=O)N[C@@H](CCCNC(=N)N)C(=O)OC)c3c(=O)c12 | 1.56 (≈ 1.34 µM) | 27.4% | 1.56 (≈ 1.34 µM) | 1.56 (≈ 1.34 µM) | 1.56 (≈ 1.34 µM) | 1.56 (≈ 1.34 µM) | Soluble | 6.25 (≈ 5.36 µM) | 1.56 (≈ 1.34 µM) | 3.13 (≈ 2.69 µM) | 63.3 | 66.4 | 1.56 (≈ 1.34 µM) | 3.13 (≈ 2.69 µM) | 1.56 (≈ 1.34 µM) | 3.13 (≈ 2.69 µM) | 1.56 (≈ 1.34 µM) | 3 | Active | < 20 | log(activity) (Staphylococcus aureus [17]): 3; MIC (Staphylococcus aureus [21]): 3.13 µg/mL (≈ 2.69 µM); MIC (Enterococcus faecium [22]): 1.56 µg/mL (≈ 1.34 µM); MIC (Staphylococcus aureus [23]): 3.13 µg/mL (≈ 2.69 µM); Activity [24]: Non-Toxic; MIC (Bacillus cereus): 3.13 µg/mL (≈ 2.69 µM); MIC (Enterococcus faecalis): 6.25 µg/mL (≈ 5.36 µM); MIC (Staphylococcus aureus [25]): 3.13 µg/mL (≈ 2.69 µM); MIC (Staphylococcus aureus [26]): 3.13 µg/mL (≈ 2.69 µM); MIC (Staphylococcus aureus [27]): 1.56 µg/mL (≈ 1.34 µM); Activity (Staphylococcus aureus [28]): Active
2 | COC(=O)[C@H](CCCNC(=N)N)NC(=O)COc1cc(OCC=C(C)C)cc2oc3cc(OCC=C(C)C)cc(OCC(=O)N[C@@H](CCCNC(=N)N)C(=O)OC)c3c(=O)c12 | 1.56 (≈ 1.83 µM) | Non-Toxic | 3.13 (≈ 3.67 µM) | 3.13 (≈ 3.67 µM) | 0.78 (≈ 0.914 µM) | 6.25 (≈ 7.33 µM) | Soluble | 6.25 (≈ 7.33 µM) | 1.56 (≈ 1.83 µM) | 6.25 (≈ 7.33 µM) | 58.7 | 59.6 | 1.56 (≈ 1.83 µM) | 1.56 (≈ 1.83 µM) | 0.78 (≈ 0.914 µM) | 3.13 (≈ 3.67 µM) | 0.78 (≈ 0.914 µM) | 3 | Active | < 20 | log(activity) (Staphylococcus aureus [29]): 3; Activity (Staphylococcus aureus [30]): 92.8%; Activity (Staphylococcus aureus [31]): Active; Activity (Staphylococcus aureus [32]): 98.5%; MIC (Staphylococcus aureus [21]): 3.13 µg/mL (≈ 3.67 µM); MIC (Enterococcus faecium [22]): 6.25 µg/mL (≈ 7.33 µM); MIC (Staphylococcus aureus [23]): 0.78 µg/mL (≈ 0.914 µM); MIC (Bacillus cereus): 3.13 µg/mL (≈ 3.67 µM); MIC (Enterococcus faecalis): 3.13 µg/mL (≈ 3.67 µM); MIC (Staphylococcus aureus [25]): 1.56 µg/mL (≈ 1.83 µM); MIC (Staphylococcus aureus [26]): 0.78 µg/mL (≈ 0.914 µM); MIC (Staphylococcus aureus [27]): 3.13 µg/mL (≈ 3.67 µM)
